As a reminder, the pIC50 is −log10 of the IC50, conventionally taken in molar units.

pIC50: −log10 of the molar value.

The test system of one experiment is HL-60. The experiment can be described thus: Concentration of the compound required to inhibit cell growth by 50% towards human HL60 tumor cell lines by the trypan blue dye exclusion test after 72 h. Format: functional, cell-based. The procedure, abridged:
(§1)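 Cells were seeded in IMDM with 10% heat-inactivated FCS, penicillin/streptomycin and L-glutamine at 37 °C under 5% CO2, at 5.0 × 10^4 cells·mL-1 for HeLa and 2.0 × 10^5 cells·mL-1 for HL60. Compounds were taken from DMSO stocks into IMDM (final DMSO 0.1%). After 72 h, cells were stained for 2 min with 0.25% trypan blue plus 5% FCS, and viable cells were counted by phase-contrast microscopy. IC50 was taken as 50% growth inhibition versus control.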

The next experiment concerns HeLa. Description: Concentration of the compound required to inhibit cell growth by 50% towards human HeLa tumor cell lines by the trypan blue dye exclusion test after 72 h. Format: functional, cell-based. The procedure, abridged: as §1

In the case of CISPLATIN, the results for the negative logarithm of the IC50 (pIC50) in the experiment with HL-60 and with HeLa were 5.77 and 5.92, respectively.
In the same order, the values of [Au(MSDT)Br2] are 6.10 and 5.74.
In the same order, the values of [Au(MSDT)Cl2] are 6.05 and 5.77.
In the same order, the values of [Pd(MSDT)Br]n are 5.43 and 5.30.
Regarding [Pd(MSDT)Cl]n, the pIC50 in the experiment on HL-60 was 5.42; in the experiment on HeLa, 5.22.
In the same order, the values of [Pd(MSDTM)Br2] are < 4.82 and < 4.82.
In the same order, the values of [Pt(MSDT)Br]n are < 4.82 and < 4.82.
In the same order, the values of [Pt(MSDT)Cl]n are < 4.82 and < 4.82.
On to [Pt(MSDTM)Br2], for which the pIC50 in the experiment with HL-60 and with HeLa was < 4.82 throughout.
